Laboratory results as given in ChEMBL document CHEMBL1131239, “Orally active benzamide antipsychotic agents with affinity for dopamine D2, serotonin 5-HT1A, and adrenergic alpha1 receptors” (J Med Chem, 1998).

How the values were obtained:
[1] = target: T1, 5-hydroxytryptamine receptor 1A (Rattus norvegicus, UniProt P19327); experiment: Compound was evaluated for its binding affinity against 5-hydroxytryptamine 1A receptor from rat cerebral cortex; assay type: tissue-based
T1 sequence (P19327 whole entry): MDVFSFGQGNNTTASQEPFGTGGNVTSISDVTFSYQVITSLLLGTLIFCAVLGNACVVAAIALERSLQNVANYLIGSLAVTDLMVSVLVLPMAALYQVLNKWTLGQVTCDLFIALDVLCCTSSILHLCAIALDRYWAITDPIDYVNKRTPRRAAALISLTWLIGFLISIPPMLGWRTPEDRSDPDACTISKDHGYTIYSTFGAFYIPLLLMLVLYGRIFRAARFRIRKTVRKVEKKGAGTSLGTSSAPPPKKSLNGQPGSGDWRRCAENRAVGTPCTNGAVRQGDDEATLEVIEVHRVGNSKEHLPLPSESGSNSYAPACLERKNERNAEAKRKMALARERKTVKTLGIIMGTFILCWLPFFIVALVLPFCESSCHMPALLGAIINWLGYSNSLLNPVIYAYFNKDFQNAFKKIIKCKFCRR

[2] = target: T2, Adrenergic receptor alpha-1 (Rattus norvegicus, UniProt P15823+P23944+P43140); experiment: Binding affinity against Alpha-1 adrenergic receptor from rat cerebral cortex; assay type: tissue-based
T2 sequence (P15823 whole entry): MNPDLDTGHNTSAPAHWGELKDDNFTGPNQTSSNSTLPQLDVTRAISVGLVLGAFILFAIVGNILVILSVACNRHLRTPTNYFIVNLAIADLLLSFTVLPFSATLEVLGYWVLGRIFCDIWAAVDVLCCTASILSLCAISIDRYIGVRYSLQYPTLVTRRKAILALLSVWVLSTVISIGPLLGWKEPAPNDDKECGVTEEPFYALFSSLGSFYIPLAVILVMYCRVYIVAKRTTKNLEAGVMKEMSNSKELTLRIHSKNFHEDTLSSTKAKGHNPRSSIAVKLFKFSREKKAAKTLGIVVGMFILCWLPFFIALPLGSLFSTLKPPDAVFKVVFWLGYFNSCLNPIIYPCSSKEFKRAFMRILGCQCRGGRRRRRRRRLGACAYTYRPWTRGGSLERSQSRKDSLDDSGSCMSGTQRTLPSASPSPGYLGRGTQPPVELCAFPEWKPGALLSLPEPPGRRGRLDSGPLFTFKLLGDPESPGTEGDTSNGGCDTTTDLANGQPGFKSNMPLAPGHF
T2 sequence (P23944 whole entry): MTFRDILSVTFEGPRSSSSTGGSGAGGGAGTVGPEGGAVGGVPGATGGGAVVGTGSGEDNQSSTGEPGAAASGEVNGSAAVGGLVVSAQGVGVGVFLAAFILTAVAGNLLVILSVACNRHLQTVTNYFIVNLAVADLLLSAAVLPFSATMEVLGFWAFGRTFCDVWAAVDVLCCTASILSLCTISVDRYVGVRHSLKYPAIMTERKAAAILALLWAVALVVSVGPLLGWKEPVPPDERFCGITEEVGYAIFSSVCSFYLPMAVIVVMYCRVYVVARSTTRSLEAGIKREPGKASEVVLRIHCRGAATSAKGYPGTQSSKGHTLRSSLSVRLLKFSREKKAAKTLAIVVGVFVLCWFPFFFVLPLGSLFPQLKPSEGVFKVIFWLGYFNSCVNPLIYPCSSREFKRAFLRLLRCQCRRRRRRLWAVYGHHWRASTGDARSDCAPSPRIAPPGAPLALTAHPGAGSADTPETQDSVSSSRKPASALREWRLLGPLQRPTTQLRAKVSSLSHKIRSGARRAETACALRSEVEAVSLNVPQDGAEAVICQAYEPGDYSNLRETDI
T2 sequence (P43140 whole entry): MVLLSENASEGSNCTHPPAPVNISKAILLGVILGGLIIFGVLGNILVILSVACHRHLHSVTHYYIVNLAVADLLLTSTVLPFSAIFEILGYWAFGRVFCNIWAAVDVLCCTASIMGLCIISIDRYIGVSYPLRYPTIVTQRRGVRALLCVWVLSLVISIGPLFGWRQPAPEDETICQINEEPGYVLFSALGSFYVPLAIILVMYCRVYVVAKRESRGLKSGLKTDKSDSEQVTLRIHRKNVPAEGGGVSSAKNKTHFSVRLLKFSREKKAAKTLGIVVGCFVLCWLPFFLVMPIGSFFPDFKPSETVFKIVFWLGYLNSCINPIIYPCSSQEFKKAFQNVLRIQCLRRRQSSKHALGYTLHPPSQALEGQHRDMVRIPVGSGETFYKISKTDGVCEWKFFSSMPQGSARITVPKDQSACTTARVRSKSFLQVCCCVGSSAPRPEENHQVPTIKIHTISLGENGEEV

Rattus norvegicus [3] = experiment: (§1) compound was tested for antipsychotic activity by conditioned avoidance response(CAR) assay in rats with a pretreatment period of 30 min upon intra peritoneal administration at a concentration of 15 mg/kg.; assay type: functional
Method in brief: (§2)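 Trained rats (N = 4) were run in 1-h sessions on two consecutive days, with the experimenter blind to drug and dose. Fed rats had food and water until placed in the test chambers. Fasted rats had no food overnight before the experiment.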

Rattus norvegicus [4] = experiment: compound was tested for antipsychotic activity by conditioned avoidance response(CAR) assay in rats with a pretreatment period of 30 min upon intra peritoneal administration at a concentration of 5 mg/kg.; assay type: functional
Method in brief: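 Rat conditioned avoidance test modified from Martin et al. Trained rats (N = 4) were run in 1-h sessions on two consecutive days. Fed animals had food and water until placed in the test chambers. Dosing was ip with 30 min pretreatment, and activity was expressed as percent inhibition at the stated dose.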

Rattus norvegicus [5] = experiment: as §1; assay type: functional; remark: listed apart in the source
Rattus norvegicus [6] = experiment: compound was tested for antipsychotic activity by conditioned avoidance response(CAR) assay in rats with a pretreatment period of 30 min upon intra peritoneal administration at a concentration of 1 mg/kg.; assay type: functional; method in brief: as §2
Rattus norvegicus [7] = experiment: Percent catalepsy in male Spargue-Dawley rat at pretreatment time 240 mins and when administered ip at dose 50 mg/kg; assay type: functional; settings: route intraperitoneal
Method in brief: (§3)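 Catalepsy in rats, groups of five per drug treatment, scored blind to drug and dose. Each session included a saline or vehicle negative control and a haloperidol 2 mg/kg positive control. Deaths during the experiment were recorded in the catalepsy column as number dead out of five.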

Rattus norvegicus [8] = experiment: Percent catalepsy in male Spargue-Dawley rat at pretreatment time 60 mins and when administered ip at dose 50 mg/kg; assay type: functional; settings: route intraperitoneal; method in brief: as §3
Rattus norvegicus [9] = experiment: compound was tested for antipsychotic activity by conditioned avoidance response(CAR) assay in rats with a pretreatment period of 60 min upon peroral administration at a concentration of 20 mg/kg.; assay type: functional; settings: route oral
Rattus norvegicus [10] = experiment: compound was tested for antipsychotic activity by conditioned avoidance response(CAR) assay in rats with a pretreatment period of 30 min upon peroral administration; assay type: functional; settings: po; method in brief: as §2

| SMILES | Ki [1] | Ki [2] | inhibition in vivo at 15 mg/kg (Rattus norvegicus [3]) | inhibition in vivo at 5 mg/kg (Rattus norvegicus [4]) | inhibition in vivo at 15 mg/kg (Rattus norvegicus [5]) | inhibition in vivo at 1 mg/kg (Rattus norvegicus [6]) | Catalepsy (Rattus norvegicus [7]) | Catalepsy (Rattus norvegicus [8]) | inhibition in vivo at 20 mg/kg (Rattus norvegicus [9]) | ED50 (Rattus norvegicus [10]) |
| --- | --- | --- | --- | --- | --- | --- | --- | --- | --- | --- |
| CC(C)Oc1ccccc1N1CCN(Cc2cccc(C(=O)N3CCCCC3=O)c2)CC1 | 3.9 nM | 6.4 nM | -92.4% | -11.2% |  |  |  |  |  |  |
| CC(C)Oc1ccccc1N1CCN(Cc2cccc(C(=O)N3CCC3)c2)CC1 | 3.4 nM | 1.2 nM |  |  | -87% |  |  |  |  |  |
| CC(C)Oc1ccccc1N1CCN(Cc2cccc(C(=O)N(C)C3CCCCC3)c2)CC1 | 1.2 nM | 1.2 nM |  | -98.9% |  | -9.3% | 58.1% | 0% |  |  |
| CCCc1ccccc1N1CCN(Cc2cccc(C(=O)N3CCCCC3)c2)CC1 | 9.1 nM | 16 nM |  |  | -0.7% |  |  |  |  |  |
| O=C(c1cccc(CN2CCN(c3ccccc3Cl)CC2)c1)N1CCCCC1 | 8.2 nM | 16 nM |  | -67.9% | -68.6% |  |  |  |  |  |
| COCCN1CCN(Cc2cccc(C(=O)N3CCCCCC3)c2)CC1 |  | > 1000 nM |  |  |  |  |  |  |  |  |
| CC(C)Oc1ccccc1N1CCN(Cc2cccc(C(=O)N3CCCCCCC3)c2)CC1 | 0.13 nM | 1.9 nM |  | -90.4% |  | -24.5% | 17.6% | 34.4% | -84.7% |  |
| CC(C)Oc1ccccc1N1CCN(Cc2cccc(C(=O)N3CCOCC3)c2)CC1 | 3.2 nM | 29 nM |  | -95.4% |  | -94.5% |  |  | -96.2% |  |
| O=C(c1cccc(CN2CCN(c3ccccc3C(F)(F)F)CC2)c1)N1CCCCC1 | 0.8 nM | 3.3 nM |  | -5.5% | -59.7% |  |  |  |  |  |
| O=C(c1cccc(CN2CCN(c3ccccc3)CC2)c1)N1CCCCC1 | 7.2 nM | 44 nM |  | -2.2% | -82.1% |  |  |  |  |  |
| CC(C)Oc1ccccc1N1CCN(C(C)c2cccc(C(=O)N3CCCCC3)c2)CC1 (stereo not given) | > 1000 nM | 87 nM | -7.1% |  |  |  |  |  |  |  |
| CCCCN(CCCC)C(=O)c1cccc(CN2CCN(c3ccccc3OC(C)C)CC2)c1 | 0.8 nM | 3.3 nM |  |  | -5.6% |  |  |  |  |  |
| O=C(c1cccc(CN2CCN(CCO)CC2)c1)N1CCCCCC1 |  | > 1000 nM |  | -2.1% |  |  |  |  |  |  |
| O=C(c1cccc(CN2CCN(c3cccc4ccccc34)CC2)c1)N1CCCCC1 | 1.8 nM | 57 nM |  |  | -18.8% |  |  |  |  |  |
| CN1CCN(Cc2cccc(C(=O)N3CCCCC3)c2)CC1 |  | > 1000 nM |  |  | 0.4% |  |  |  |  |  |
| CC(C)Oc1ccccc1N1CCN(Cc2cccc(C(N)=O)c2)CC1 | 18 nM | 11.4 nM |  | -88.5% |  | -3% |  |  | -1.1% |  |
| CC(C)Oc1ccccc1N1CCN(Cc2cccc(C(=S)N3CCCCC3)c2)CC1 | 1.1 nM | 2.3 nM |  | -71.6% |  |  |  |  |  |  |

| SMILES | Ki [1] | Ki [2] | inhibition in vivo at 15 mg/kg (Rattus norvegicus [3]) | inhibition in vivo at 5 mg/kg (Rattus norvegicus [4]) | inhibition in vivo at 15 mg/kg (Rattus norvegicus [5]) | inhibition in vivo at 1 mg/kg (Rattus norvegicus [6]) | Catalepsy (Rattus norvegicus [7]) | Catalepsy (Rattus norvegicus [8]) | inhibition in vivo at 20 mg/kg (Rattus norvegicus [9]) | ED50 (Rattus norvegicus [10]) |
| --- | --- | --- | --- | --- | --- | --- | --- | --- | --- | --- |
| CC(C)Oc1ccccc1N1CCN(Cc2cccc(C(=O)NC3CCCCC3)c2)CC1 | 4.1 nM | 3.4 nM |  | -17.6% | -86.2% |  |  |  |  |  |
| O=C(c1cccc(CN2CCN(c3ncccn3)CC2)c1)N1CCCCC1 | 12 nM |  |  | -17.9% | -6.8% |  |  |  |  |  |
| CC(C)Oc1cc(F)ccc1N1CCN(Cc2cccc(C(=O)N3CCCCC3)c2)CC1 | 4.2 nM | 6 nM |  | -82.6% |  | -22.6% | 50% | 45.2% |  |  |
| O=C(c1cccc(CN2CCN(c3cccc(Cl)c3)CC2)c1)N1CCCCC1 | 1.2 nM | 11.4 nM |  | -36.1% |  |  | 33.9% | 21.8% | -27.9% |  |
| O=C(c1cccc(CN2CCN(c3cccc(C(F)(F)F)c3)CC2)c1)N1CCCCC1 | 2.3 nM | 562 nM |  | -3.7% | -71.6% |  |  |  |  |  |
| CC(C)Oc1ccccc1C1(O)CCN(Cc2cccc(C(=O)N3CCCCC3)c2)CC1 | > 1000 nM | 110 nM |  | 0.9% |  |  |  |  |  |  |
| O=C(c1cccc(CN2CCN(c3ccc4ccoc4c3)CC2)c1)N1CCCCC1 | 0.21 nM | 13 nM |  | -82.4% |  |  |  |  |  |  |
| CC(C)Oc1ccccc1N1CCN(Cc2cccc(C(=O)Nc3ccc(F)cc3)c2)CC1 | 11 nM | 11 nM |  |  | -2.5% |  |  |  |  |  |
| CC(C)Oc1ccccc1N1CCN(CCCCc2ccc(C(=O)N3CCCCC3)cc2)CC1 |  | 284 nM | -95.3% |  |  |  |  |  |  |  |
| N#Cc1ccccc1N1CCN(Cc2cccc(C(=O)N3CCCCC3)c2)CC1 | 2.5 nM | 19 nM |  | -73.9% |  | -5.3% |  |  | -5.4% |  |
| CC(C)Oc1ccccc1N1CCN(CCc2ccc(C(=O)N3CCCCC3)cc2)CC1 | 2.5 nM | 2.1 nM | -98.2% |  |  | -1.1% |  |  |  |  |
| O=C(c1cccc(CN2CCN(c3ccccc3F)CC2)c1)N1CCCCC1 | 16 nM | 27 nM |  |  | -84.3% |  |  |  |  |  |
| CCN1CCCC1CNC(=O)c1cccc(CN2CCN(c3ccccc3OC(C)C)CC2)c1 (stereo not given) | 121 nM | 486 nM |  | -19.4% | -74.9% |  |  |  |  |  |
| O=C(c1cccc(CN2CCN(c3ccc(Cl)cc3)CC2)c1)N1CCCCC1 | 121 nM | 486 nM |  |  | -4.7% |  |  |  |  |  |
| O=C(c1cccc(CN2CCN(c3cccc([N+](=O)[O-])c3)CC2)c1)N1CCCCC1 | 24 nM | > 1000 nM |  | -1.3% | -77.7% |  |  |  |  |  |
| CN1CCN(C2=Nc3cc(Cl)ccc3Nc3ccccc32)CC1 [CLOZAPINE] |  |  |  |  |  |  |  |  |  | 9.3 mg/kg |
